From the M2OR odorant receptor database

Assays:
Conditions in all cases: stereoisomer not certain
UniProt Q8VGM2 = molecular target: T1, UniProt Q8VGM2
T1 sequence (whole entry): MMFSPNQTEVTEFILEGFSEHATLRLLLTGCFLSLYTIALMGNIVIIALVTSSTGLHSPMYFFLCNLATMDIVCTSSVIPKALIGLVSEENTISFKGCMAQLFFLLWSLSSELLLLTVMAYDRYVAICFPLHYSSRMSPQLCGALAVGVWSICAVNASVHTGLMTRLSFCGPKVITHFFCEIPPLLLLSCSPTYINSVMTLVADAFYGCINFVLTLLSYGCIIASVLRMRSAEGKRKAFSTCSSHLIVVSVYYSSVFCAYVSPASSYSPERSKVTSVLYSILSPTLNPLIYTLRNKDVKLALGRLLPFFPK
Procedure, shortened: (§1)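 Transient luciferase assays in mammalian cell lines were common, though methods varied by source. The values come from published papers and their supplementary material, with extra details from the original authors when needed. Responsive refers to a measured signal the original authors judged statistically different from baseline, and non-responsive (inactive) to the remainder.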

UniProt Q8VGP6 = molecular target: T2, UniProt Q8VGP6
T2 sequence (whole entry): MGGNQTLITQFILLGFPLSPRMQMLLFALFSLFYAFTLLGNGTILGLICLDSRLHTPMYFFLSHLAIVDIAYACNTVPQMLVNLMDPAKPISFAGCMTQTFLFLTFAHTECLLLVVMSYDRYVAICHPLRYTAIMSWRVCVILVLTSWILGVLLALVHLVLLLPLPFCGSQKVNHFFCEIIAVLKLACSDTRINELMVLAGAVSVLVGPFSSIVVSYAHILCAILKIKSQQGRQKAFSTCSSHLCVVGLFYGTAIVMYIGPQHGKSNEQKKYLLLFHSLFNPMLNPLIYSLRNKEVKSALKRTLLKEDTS
Procedure, shortened: as §1

UniProt Q8VGQ3 = molecular target: T3, UniProt Q8VGQ3
T3 sequence (whole entry): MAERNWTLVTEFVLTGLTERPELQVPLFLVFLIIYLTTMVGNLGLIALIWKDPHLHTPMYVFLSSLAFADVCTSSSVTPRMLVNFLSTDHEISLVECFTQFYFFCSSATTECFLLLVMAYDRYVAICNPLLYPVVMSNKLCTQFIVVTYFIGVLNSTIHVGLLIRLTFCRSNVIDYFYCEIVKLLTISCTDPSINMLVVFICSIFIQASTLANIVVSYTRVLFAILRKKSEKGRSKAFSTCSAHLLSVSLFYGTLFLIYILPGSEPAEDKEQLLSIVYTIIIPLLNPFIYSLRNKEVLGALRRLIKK
Procedure, shortened: as §1

UniProt Q8VGT4 = molecular target: T4, UniProt Q8VGT4
T4 sequence (whole entry): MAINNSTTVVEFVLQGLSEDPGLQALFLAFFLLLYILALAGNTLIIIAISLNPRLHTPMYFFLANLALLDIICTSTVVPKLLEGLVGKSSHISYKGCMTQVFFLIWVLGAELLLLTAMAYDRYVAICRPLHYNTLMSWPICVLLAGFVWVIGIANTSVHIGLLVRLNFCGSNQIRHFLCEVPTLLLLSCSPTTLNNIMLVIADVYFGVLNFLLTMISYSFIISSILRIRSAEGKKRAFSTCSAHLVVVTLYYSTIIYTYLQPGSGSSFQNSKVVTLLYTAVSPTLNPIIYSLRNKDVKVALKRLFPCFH
Procedure, shortened: as §1

UniProt Q8VGU3 = molecular target: T5, UniProt Q8VGU3
T5 sequence (whole entry): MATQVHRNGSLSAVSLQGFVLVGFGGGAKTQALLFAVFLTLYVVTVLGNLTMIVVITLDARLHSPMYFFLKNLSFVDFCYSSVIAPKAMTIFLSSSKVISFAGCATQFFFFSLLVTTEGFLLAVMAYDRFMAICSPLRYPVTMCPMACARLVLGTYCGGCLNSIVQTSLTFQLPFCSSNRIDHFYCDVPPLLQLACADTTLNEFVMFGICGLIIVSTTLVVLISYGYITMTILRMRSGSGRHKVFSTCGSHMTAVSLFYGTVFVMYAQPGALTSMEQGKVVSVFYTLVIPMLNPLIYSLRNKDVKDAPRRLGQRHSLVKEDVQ
Procedure, shortened: as §1

UniProt Q8VGV1 = molecular target: T6, UniProt Q8VGV1
T6 sequence (whole entry): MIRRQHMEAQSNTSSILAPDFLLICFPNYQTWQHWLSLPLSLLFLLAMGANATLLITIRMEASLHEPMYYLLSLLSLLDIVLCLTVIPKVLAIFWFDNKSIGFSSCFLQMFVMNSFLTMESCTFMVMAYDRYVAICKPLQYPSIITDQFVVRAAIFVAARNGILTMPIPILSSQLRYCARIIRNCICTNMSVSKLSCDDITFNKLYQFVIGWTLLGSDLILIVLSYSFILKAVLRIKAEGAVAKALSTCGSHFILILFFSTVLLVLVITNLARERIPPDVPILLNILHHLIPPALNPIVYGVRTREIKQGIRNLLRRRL
Procedure, shortened: as §1

UniProt Q8VGV7 = molecular target: T7, UniProt Q8VGV7
T7 sequence (whole entry): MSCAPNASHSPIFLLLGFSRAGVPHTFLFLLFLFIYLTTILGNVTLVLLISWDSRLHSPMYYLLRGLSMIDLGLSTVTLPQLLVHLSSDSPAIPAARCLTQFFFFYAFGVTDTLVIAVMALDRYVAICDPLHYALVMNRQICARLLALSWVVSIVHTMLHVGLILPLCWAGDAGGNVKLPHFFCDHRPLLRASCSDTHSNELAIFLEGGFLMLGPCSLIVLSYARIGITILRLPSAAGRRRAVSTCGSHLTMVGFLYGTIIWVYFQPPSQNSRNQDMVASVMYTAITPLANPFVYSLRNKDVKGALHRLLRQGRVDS
Procedure, shortened: as §1

UniProt Q8VGX3 = molecular target: T8, UniProt Q8VGX3
T8 sequence (whole entry): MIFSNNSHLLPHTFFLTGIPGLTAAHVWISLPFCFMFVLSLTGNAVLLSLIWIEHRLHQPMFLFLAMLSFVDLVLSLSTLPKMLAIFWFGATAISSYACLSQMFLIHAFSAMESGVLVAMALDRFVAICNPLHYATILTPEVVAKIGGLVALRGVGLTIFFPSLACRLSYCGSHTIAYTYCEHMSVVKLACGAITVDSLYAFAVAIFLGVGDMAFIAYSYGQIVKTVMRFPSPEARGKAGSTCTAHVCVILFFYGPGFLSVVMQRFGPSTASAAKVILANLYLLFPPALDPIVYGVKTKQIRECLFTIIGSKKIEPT
Procedure, shortened: as §1

UniProt Q8VGX5 = molecular target: T9, UniProt Q8VGX5
T9 sequence (whole entry): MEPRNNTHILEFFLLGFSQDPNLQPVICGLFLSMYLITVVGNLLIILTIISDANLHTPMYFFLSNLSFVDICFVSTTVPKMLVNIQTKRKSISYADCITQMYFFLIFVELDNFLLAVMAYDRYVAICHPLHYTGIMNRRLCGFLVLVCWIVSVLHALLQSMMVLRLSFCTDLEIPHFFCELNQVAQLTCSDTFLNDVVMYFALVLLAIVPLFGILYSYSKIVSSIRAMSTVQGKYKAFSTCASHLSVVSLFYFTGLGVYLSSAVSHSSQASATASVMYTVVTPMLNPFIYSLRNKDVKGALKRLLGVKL
Procedure, shortened: as §1

UniProt Q8VGW5 = molecular target: T10, UniProt Q8VGW5
T10 sequence (whole entry): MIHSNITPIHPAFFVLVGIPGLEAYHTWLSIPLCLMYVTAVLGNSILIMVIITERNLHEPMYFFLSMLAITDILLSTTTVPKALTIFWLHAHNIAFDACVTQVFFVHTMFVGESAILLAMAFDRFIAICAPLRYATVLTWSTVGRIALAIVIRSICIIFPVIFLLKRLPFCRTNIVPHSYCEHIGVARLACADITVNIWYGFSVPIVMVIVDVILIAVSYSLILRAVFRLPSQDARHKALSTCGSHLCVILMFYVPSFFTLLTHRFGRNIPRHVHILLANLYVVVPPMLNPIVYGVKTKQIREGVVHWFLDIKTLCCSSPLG
Procedure, shortened: as §1

Measured: odorant receptor agonist call

CCCCC(C)=O
not listed: UniProt Q8VGW5
inactive: all other assays above

CCCCCCO
inactive: all assays above

CCCCCOC(=O)CCCCC
not listed: UniProt Q8VGW5
inactive: all other assays above

CCCCCCCO
active: UniProt Q8VGP6
inactive: all other assays above

CCCCC(=O)CC
not listed: UniProt Q8VGW5
inactive: all other assays above

CC12CCC(CC1=O)C2(C)C (stereo not given)
active: UniProt Q8VGT4 | UniProt Q8VGX5
not listed: UniProt Q8VGW5
inactive: all other assays above

CCCCCCCCCCO
active: UniProt Q8VGP6
not listed: UniProt Q8VGW5
inactive: all other assays above

CC(=O)Oc1ccccc1
active: UniProt Q8VGX5
not listed: UniProt Q8VGW5
inactive: all other assays above

CCCCCCOC(C)=O
not listed: UniProt Q8VGW5
inactive: all other assays above

CCC(=O)O
not listed: UniProt Q8VGW5
inactive: all other assays above

CC(=O)OCc1ccccc1
active: UniProt Q8VGP6 | UniProt Q8VGX5
not listed: UniProt Q8VGW5
inactive: all other assays above

CCCC(=O)C(C)=O
not listed: UniProt Q8VGW5
inactive: all other assays above

CCOC(=O)C(C)C
not listed: UniProt Q8VGW5
inactive: all other assays above

CC(=O)C1(C)CC2=C(CCCC2(C)C)CC1C (stereo not given)
inactive: UniProt Q8VGU3 | UniProt Q8VGX3 | UniProt Q8VGX5
active: UniProt Q8VGV7

CCCCCC(C)O (stereo not given)
inactive: UniProt Q8VGU3 | UniProt Q8VGV7 | UniProt Q8VGX3 | UniProt Q8VGX5

O=C([O-])CCCCCCCC(=O)[O-].[H+].[H+]
inactive: UniProt Q8VGU3 | UniProt Q8VGV7 | UniProt Q8VGW5 | UniProt Q8VGX3 | UniProt Q8VGX5

CCc1occc(=O)c1O
inactive: UniProt Q8VGU3 | UniProt Q8VGV7 | UniProt Q8VGX3
active: UniProt Q8VGX5

CCCCCO
inactive: UniProt Q8VGM2 | UniProt Q8VGP6 | UniProt Q8VGQ3 | UniProt Q8VGT4 | UniProt Q8VGV1 | UniProt Q8VGX5

O=c1ccc2ccccc2o1
inactive: UniProt Q8VGM2 | UniProt Q8VGP6 | UniProt Q8VGQ3 | UniProt Q8VGT4 | UniProt Q8VGV1
active: UniProt Q8VGX5

CC(C)=CCCC(C)CCO (stereo not given)
not listed: UniProt Q8VGW5
inactive: all other assays above

CCSSCC
inactive: UniProt Q8VGU3 | UniProt Q8VGV7 | UniProt Q8VGX3 | UniProt Q8VGX5

CC(C)=CCCC(C)=CCO
active: UniProt Q8VGX5
not listed: UniProt Q8VGW5
inactive: all other assays above
